The entries come from a sample that favours hits as a whole.
INS promoter act: TRM-6 insulin promoter activation | TRM-6 cells, insulin promoter eGFP reporter, imaging; plate-scaled: unstimulated 0, stimulated control 100 | hit rate 0.81% among 130,000 | activation, % at 2 µM;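 active = activation at 2 µM above a set limit, confirmed on inspection of the cell images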;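 also: share of cells whose green reporter signal exceeds an intensity cutoff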
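System: human fetal islet-derived TRM-6 cells with tamoxifen-inducible insulin promoter–eGFP reporter; input: seeding density of 1,000 cells per well; buffer or medium: Low-glucose (5.5 mM) medium with tamoxifen; incubation: compound exposure 48 h, 37 °C; measured by: high-content imaging of fixed cells with Hoechst nuclear stain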
* = called active by the depositor; [ ] = dose if it differs, or a comment.

Cc1cc(C)nc(N/N=C/c2ccccc2)n1 was read as INS promoter act -17.8.
Screening CC1=C(C(=O)OC(C)C)[C@@H](c2ccc(C)o2)NC(=O)N1 returned INS promoter act -7.1.
For Cc1cc(C)c(C)c(OCC(=O)N2CCOCC2)c1 the results were INS promoter act -2.7.
`Cc1ccc(C(=O)NCC(=O)N/N=C/c2cccs2)cc1[N+](=O)[O-]` gave INS promoter act 0.0.
For Cc1ccccc1-c1nc(Cc2ccc(Cl)cc2)no1 the results were INS promoter act 102.9*.
N#Cc1c(NCCCO)nc(-c2ccccc2)c2c1CCCC2 was read as INS promoter act 0.0.
Screening O=C1C(=O)N(CCN2CCOCC2)C(c2ccncc2)/C1=C(/O)c1ccc2c(c1)OCO2 (stereo unspecified) returned INS promoter act 3.7.
`O=C(CSCc1ccc(Cl)cc1)NCC1CCCO1` (stereo unspecified) gave INS promoter act 9.1.
For O=C(c1ccc(N2CCOCC2)cc1)c1cccs1 the results were INS promoter act 7.1.
Screening C=CCn1c(SCC(=O)N2CCc3ccccc3C2)nc2sc(C)c(C)c2c1=O returned INS promoter act -3.2.
COC(=O)c1ccc(-c2ccc(/C=N/NC(=O)CC3(C)OCCCO3)o2)cc1 was read as INS promoter act 8.3.
For Cc1ccc2nc(-c3ccc(NC(=O)C4CCCO4)cc3)[nH]c2c1 (stereo unspecified) the results were INS promoter act -3.3.
COc1ccc(C(=O)CCNc2ccc3c(c2)OCCO3)cc1 was read as INS promoter act 356.3*.
Cc1nc2ccc(Nc3ccncc3)cc2s1 was read as INS promoter act -7.0.
Cc1cccc(NC(=O)CSc2nncn2-c2ccccn2)c1 was read as INS promoter act 3.7.
For CCN(CC)S(=O)(=O)c1cccc(C(=O)N[C@H](C(=O)OCC(=O)NC(=O)NC)C(C)C)c1 the results were INS promoter act -2.6.
For CCn1c(NC(=O)c2ccc(C)cc2)c2ccccc2nc1=O the results were INS promoter act -9.1.
Screening O=C(NC1CCCCC1)C(c1cccs1)N(C(=O)c1ccccn1)c1ccccc1 (stereo unspecified) returned INS promoter act 179.3.
Cc1ccc(S(=O)(=O)N2CCC(C(=O)NCc3ccccc3Cl)CC2)cc1 was read as INS promoter act 91.4*.
For CC(NC(=O)C1CCN(S(=O)(=O)c2cnc[nH]2)CC1)c1ccccc1 (stereo unspecified) the results were INS promoter act 0.0.
`CC1CCN(Cc2c(O)ccc3c2O/C(=C\c2ccco2)C3=O)CC1` gave INS promoter act 485.7*.
For COc1cccc(CNC(=O)CSc2ccc(-c3ccncc3)nn2)c1 the results were INS promoter act 0.0.
Screening CSc1nsc(SCC(=O)N2CCCCC2)n1 returned INS promoter act -6.7.
`C=CCSc1nc2ccccc2c2nc(-c3ccccc3)nn12` gave INS promoter act 5.1.
`CCN(CCn1cccn1)C(=O)CCc1nnc(C2(c3ccc(Cl)cc3)CCC2)o1` gave INS promoter act 4.8.
For CCCn1c(SCC(=O)c2cc(C)ccc2C)n[nH]c1=O the results were INS promoter act 100.0*.
`CC1(C)COC(c2cccc(C3=NC(C)(C)CO3)n2)=N1` gave INS promoter act 3.3.
`O=C(NCCCn1ccnc1)c1ccc(Br)o1` gave INS promoter act 5.7.
For O=C(CSCc1ccccc1)N1CCN(c2ccccc2)CC1 the results were INS promoter act 117.6.
NC(=O)C1(N2CCCCC2)CCN(Cc2ccccc2Cl)CC1 was read as INS promoter act 456.3*.
CCOC(=O)/C(=C/C=C1\Sc2cc(OCC)c(OCC)cc2N1CC)C(C)=O was read as INS promoter act 669.2*[fluoresces].
`O=S(=O)(Nc1ccc(-n2cccc2)cc1)c1ccccc1` gave INS promoter act -3.3.
For CCOC(=O)c1ccccc1NC(=O)C(C)Oc1ccccc1 (stereo unspecified) the results were INS promoter act -6.5.
For O=C(CSc1nc2ccccc2o1)N/N=C/c1ccccc1 the results were INS promoter act 3.3.
Screening O=C(c1ccco1)N1CCN(C(=O)c2cc(-c3ccccn3)nc3ccc(Cl)cc23)CC1 returned INS promoter act 5.7.
For Cc1c(OCC(=O)OC(C)C)ccc2c3c(c(=O)oc12)CCC3 the results were INS promoter act 6.7.
O=C(CN(C1CCCCC1)C1CCCCC1)N1CCc2ccccc2C1 was read as INS promoter act -8.1.
CCOC(=O)N1CCN=C1SCc1ccc(C(F)(F)F)cc1 was read as INS promoter act -2.9.
CCCCN(C)C1=CC2=CC(=C(C#N)C#N)CCC2CC1 (stereo unspecified) was read as INS promoter act 244.8*[fluoresces].

High-throughput results from PubChem.
